# Source: PubChem (SRMLSC)
# bCat KO growth – beta-catenin-lacking colon tumor cell growth suppression; HCT116 beta-catenin knockout viability, CellTiter-Glo, 60 h; stronger effect = lower value; AID 818; viability, % at 10 µM; 140,000 compounds, 1.5% hits;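 active = viability at or under a set limit, the compound median less 4 SD, cut at about 6% in these data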;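 note: 0% = Hyamine 1622 control at 20 µM and 100% = untreated cell control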
# Fibroblast inh – blocks proliferation of human lung fibroblasts; LL 47 human lung fibroblast viability, ATP luminescence; stronger effect = lower value; viability, % at 10 µM; 85,000 compounds, 1.1% hits;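 active = viability at or below 50% in the single dose screen; inactive = viability above 50%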;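 note: compound exposure lasted 72 h before the ATP readout; 100% = median luminescence of untreated cell-only wells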
#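 Test system: LL 47 human lung fibroblasts / Incubation: 72 h compound exposure at 37 °C after overnight plating / Technique: luminescent ATP detection, CellTiter-Glo / Compound dosing: 0.1% DMSO in all compound wells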
# H69AR inhibit – growth inhibitors of human H69AR lung tumor cells | H69AR lung tumor viability, ATP luminescence, 72 h; stronger effect = lower value | viability, % at 10 µM | 85,000 compounds, 6% hits | AID 598;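 active = viability at or below 40%; inactive = viability above 40%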;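 note: multidrug resistant small cell line overexpressing MRP-1 efflux transporter; 100% = mean luminescence of untreated control wells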
# HCT116 PTEN-null – growth suppressors of cells with PTEN tumor suppressor deletion | 140,000 compounds, 1.2% hits | HCT116 PTEN-null viability, CellTiter-Glo, 60 h; stronger effect = lower value | viability, % at 10 µM;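 active = viability at or below a set limit, 4 SD under the median of all tested compounds, cut at about 3.7% in these data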;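 note: PTEN knockout HCT116 line with beta catenin targeted HCT116 as companion control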
# HUVEC prolif 384 – human endothelial cell proliferation inhibition; HUVEC proliferation, CellTiter-Glo luminescence, 72 h; stronger effect = lower value; viability, % at 10 µM (by protocol); 86,000 compounds, 1.1% hits;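 active = viability at or below 30%; inactive = viability above 30%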;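 note: 100% = median luminescence of DMSO-only cell control wells on each plate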
# An asterisk follows results filed as active; · = no result given. Shown is part of a subset that was picked to be rich in hits.
SMILES,bCat KO growth,Fibroblast inh,H69AR inhibit,HCT116 PTEN-null,HUVEC prolif 384
CC(C)Cc1nnc(NC(=O)Cc2ccc([N+](=O)[O-])cc2)s1,86,·,·,102,·
Cc1nn(-c2ccccc2)c2sc(C(=O)n3cccn3)cc12,·,92,38*,·,48
Cc1cccc(-c2cc3nc(C)cc(NCCCn4ccnc4)n3n2)c1,64,90,62,71,72
COc1ccc(OC)c(N=C(C)C2=C(O)COC2=O)c1,66,89,22*,74,86
C=CCOC(=O)C1=C(C)NC(SC)=C(C#N)C1c1ccc(OCC)cc1 (configuration not stated),96,99,39*,96,98
Cc1ccc2nc(/C(C#N)=C/c3cn[nH]c3-c3ccc(F)cc3)[nH]c2c1,1.5*,87,14*,1.2*,59
Cc1c(N(C)C)nc2ccccc2c1N,105,·,·,106,·
COc1ccc(/C=N/Nc2ncnc(Cl)c2N)cc1OC,94,·,·,99,·
CN1C2CCC1/C(=C\c1ccccc1F)C(=O)/C2=C/c1ccccc1F,15,·,·,19,·
Cc1ccc(NC2=C/C(=N/S(=O)(=O)c3cccs3)c3ccccc3C2=O)cc1C,85,·,·,88,·
COC(CN(C(=O)CCl)C(C(=O)NC1CCCCC1)c1ccc(C)cc1)OC (configuration not stated),74,·,·,70,·
COc1ccccc1/C=C(/C(=O)OCC(=O)N(C)Cc1ccccc1)c1ccccc1,72,·,·,73,·
O=C(Cn1c(=O)oc2cc(S(=O)(=O)N3CCCC3)ccc21)Nc1cccc(C(F)(F)F)c1,84,99,38*,76,92
Cn1c(/C=C/c2ccc([N+](=O)[O-])o2)nc2ccccc2c1=O,1.8*,5.2*,-0.5*,1.5*,16*
C=CCN1C(=O)C2(NNc3ccccc3O2)c2ccccc21 (configuration not stated),77,76,13*,75,23*
CC(C)c1ccc(C(=O)CSc2n[nH]c(-c3ccncc3)n2)cc1,89,101,31*,88,98
CN1CCN(NC(=O)c2cc(S(=O)(=O)N3CCOCC3)c(Cl)cc2Cl)CC1,92,·,·,98,·
Cc1ccc(C(=O)CC(Nc2ccc(F)cc2)c2ccccc2)cc1 (configuration not stated),43,·,·,32,·
COc1ccc(-c2nc(-c3ccccc3)nc(Cl)c2C#N)cc1,92,·,·,90,·
O=C1C2C3C=CC(C4CC34)C2C(=O)N1/N=C/c1cccs1 (configuration not stated),95,·,·,88,·
Cc1cccc(C)c1NC1=NC(=S)N(c2ccccc2)C12CCOC(C)(C)C2 (configuration not stated),30,87,34*,24,90
CCOC(=O)c1[nH]c(C)c(C(=O)Nc2ccc(C)c(Cl)c2)c1C,46,79,32*,38,62
O=C1C(Cl)=C(N2CCN(c3ccccc3[N+](=O)[O-])CC2)C(=O)c2ccccc21,0.9*,·,·,1.2*,·
CCOC(=O)/C(=N\Nc1cc(Cl)ccc1Cl)N1CCN(CC)CC1,60,·,·,77,·
CCOc1ccc(OCCCCn2ccnc2)cc1,75,·,·,98,·
SMILES,bCat KO growth,Fibroblast inh,H69AR inhibit,HCT116 PTEN-null,HUVEC prolif 384
N=C1c2ccccc2CN1NC(=O)CC12CC3CC(CC(C3)C1)C2,90,·,·,96,·
NC(=O)COC(=O)CN1C(=O)C2CCCCC2C1=O (configuration not stated),100,·,·,98,·
O=C(COC(=O)C1CCCCC1)Nc1ccc(N2CCCCC2)cc1,92,95,38*,99,98
COc1ccccc1Nc1nc(N)nc(-c2cc3ccccc3o2)n1,97,104,10*,81,94
COCCCNC(=O)c1cccn2c(=O)c3cc4ccccc4cc3nc12,4.3*,90,51,4,61
Cc1cc(/N=C/C=C2\N(C)c3ccccc3C2(C)C)n(CCC#N)n1,61,92,20*,66,84
O=C(CCCn1c(=O)c2ccccc2n(Cc2ccccc2)c1=O)NCc1ccco1,61,103,88,50,73
CCOc1ccc(-c2nnc3sc(-c4ccccc4OC)nn23)cc1,·,100,94,·,107
O=C(O)/C(=C\c1ccc(Br)cc1)c1ccc(S(=O)(=O)N2CCCCC2)s1,96,·,·,94,·
CCOC(=O)c1ccc2nc(NC(=O)C(C)C)sc2c1,77,92,34*,88,110
COc1cccc(/C=C/C(=O)c2c(O)cc(C)oc2=O)c1O,54,69,4.0*,62,61
CC(C)NC(=S)NC(=O)/C=C/c1ccc(F)cc1,80,·,·,79,·
CN(Cc1ccccc1)c1nc(-c2cccc([N+](=O)[O-])c2)nc2ccccc12,74,·,·,73,·
CCOC(=O)c1[nH]c(C)c(C(=O)Nc2ccc(C)c(F)c2)c1C,48,92,20*,38,73
CCN(CC)c1nc2ccccc2c(N)c1-c1ccccc1,7,92,39*,14,78
COc1cc(Cl)nn(-c2ccccc2)c1=O,92,·,·,94,·
CCSc1nnc(NC(=O)C(CC)(C(F)(F)F)C(F)(F)F)s1,77,95,36*,69,73
COc1ccc(-c2cc(C3CC3)nc(SCC(=O)c3cccs3)c2C#N)cc1,74,·,·,81,·
CC(=O)Nc1sc(C)c(C)c1C(=O)OCC(=O)Nc1cc(S(=O)(=O)N2CCCCC2)ccc1Cl,40,·,·,3.1*,·
Cc1ccc(Cc2nnc3n(-c4cccc(C)c4)nc(C(=O)c4ccccc4)n3c2=O)cc1,66,84,75,66,84
Cn1c(/C(C#N)=C(\O)COc2ccc3ccccc3c2)nc2ccccc21,55,84,12*,46,58
Cc1c(NC(=O)OCCNC(=O)COc2c(Cl)cccc2Cl)sc(=S)n1C,93,·,·,93,·
COc1ccc(C2NC(=S)NC(O)(C(F)(F)F)C2C(=O)c2cccs2)cc1 (configuration not stated),89,·,·,91,·
Cc1cccc2c1N(CCCOc1ccc(C(C)(C)C)cc1)C(=O)C2=O,87,91,0.8*,86,1.6*
Cc1ccc2cc(CN(CC3CCCO3)S(=O)(=O)c3ccccc3)c3nnnn3c2c1 (configuration not stated),71,94,12*,77,96
CSc1ccc(S(=O)(=O)NCc2ccc(Cl)cc2Cl)cc1,92,107,85,104,89
CC(C)(C)C(=O)NC(=S)NNC(=O)c1sc2ccccc2c1Cl,3.0*,·,·,5,·
